# Measurements as given in ChEMBL document CHEMBL2093137, “WHO-TDR NTD Screening”.
# What was measured:
# [1] = WHO-TDR: Cytotoxicity; assay type: toxicity, cell-based; conditions: human, MRC5 cells
# Plasmodium falciparum K1 = assay: WHO-TDR: Malaria; assay type: functional, organism-based, Homo sapiens; conditions: Erythrocyte
# How it was run: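 Whole-organism screen of a 10,000-compound diverse library from Life Chemicals, filtered for drug-likeness and reactive groups, against intra-erythrocytic Plasmodium falciparum K1 strain in human red blood cells. The assay followed previously published standard procedures, with a reference drug as positive control. Antiplasmodial potency is reported as IC50.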
# Trypanosoma cruzi = assay: WHO-TDR: Chagas disease; assay type: functional, organism-based, Homo sapiens; conditions: MRC5
# How it was run: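 Intracellular amastigotes of the Trypanosoma cruzi Tulahuen CL2 beta-galactosidase strain, grown in MRC-5SV2 human lung fibroblast host cells, were tested in a whole-organism screen. The compounds came from a 10,000-member diverse Life Chemicals library that had been filtered for drug-likeness and reactive groups. Previously published standard procedures were followed, with a reference drug as positive control, and potency is reported as IC50.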
# [2] = test system: Trypanosoma brucei brucei; assay: WHO-TDR: Human African Trypanosomiasis (HAT); assay type: functional, organism-based; conditions: Squib-427
# How it was run: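 Whole-organism screen of a 10,000-compound diverse library from Life Chemicals, filtered for drug-likeness and reactive groups, against bloodstream forms of Trypanosoma brucei Squib 427 strain. The assay followed previously published standard procedures, with reference drugs as positive controls. Antiparasitic potency is reported as IC50.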
# Leishmania infantum = assay: WHO-TDR: Leishmaniasis; assay type: functional, organism-based, Mus musculus; conditions: Macrophage
# How it was run: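 Whole-organism screen of a 10,000-compound diverse library from Life Chemicals, filtered for drug-likeness and reactive groups, against intracellular amastigotes of Leishmania infantum MHOM/MA(BE)/67 in murine peritoneal macrophage host cells. The assay followed previously published standard procedures, with a reference drug as positive control. Antiparasitic potency is reported as IC50.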
# Schistosoma mansoni = assay: WHO-TDR: Schistosomiasis; assay type: functional; design: concentration or dose not given beside the values
# How it was run: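 Percent inhibition and IC50 describe activity against whole Schistosoma mansoni worms of the Puerto Rican strain, tested as larvae and/or adults. The compounds screened were a diverse set of 10,000 from Life Chemicals, filtered for drug-likeness and reactive groups. Testing followed previously published standard procedures, with a reference drug as positive control.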
# Onchocerca ochengi [3] = assay: (§1) WHO-TDR: Onchocerciasis; assay type: functional; design: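 at 12.5 µM on microfilariae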
# How it was run: (§2)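 Percent inhibition and IC50 describe activity against microfilariae of Onchocerca ochengi or Onchocerca lienalis, used as animal-pathogen substitutes for the human parasite. The compounds tested made up a 10,000-member diverse library from Life Chemicals.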
# Onchocerca ochengi [4] = assay: as §1; assay type: functional; design: concentration or dose not given beside the values; how it was run: as §2; remark: listed apart in the source
SMILES,IC50 [1] [µg/mL],IC50 (Plasmodium falciparum K1) [µg/mL],IC50 (Trypanosoma cruzi) [µg/mL],IC50 [2] [µg/mL],IC50 (Leishmania infantum) [µg/mL],% Inhibition (Schistosoma mansoni) [%],% Inhibition (Onchocerca ochengi [3]) [%],% Inhibition (Onchocerca ochengi [4]) [%]
COc1ccc(CCNC(=O)NCC2CC(=O)N(c3ccc(Cl)cc3)C2)cc1 (stereo unspecified),> 12.1,> 12.1,6.28,> 12.1,> 12.1,0,100,75
Cc1cc(=O)[nH]c(-n2nc(C)cc2NC(=O)C2c3ccccc3Oc3ccccc32)n1,0.504,0.657,< 0.124,0.876,4.01,50,0,0
CCN(CC)CCN(C(=O)Cc1ccc2c(c1)OCO2)c1nc2c(C)c(C)ccc2s1,> 14.3,8.03,9.51,0.452,> 14.3,0,0,0
CN1CCN(C(CNC(=O)c2ccc(F)c(F)c2)c2ccc3c(c2)CCN3C)CC1 (stereo unspecified),3.34,1.47,> 12.4,> 12.4,4.03,0,100,0
CN1CCN(C(CNC(=O)CCc2ccccc2)c2ccsc2)CC1 (stereo unspecified),> 10.7,> 10.7,0.498,> 10.7,> 10.7,0,0,0
CCOC(=O)c1ccccc1NC(=O)CSc1ncc(-c2ccccc2)[nH]1,> 11.4,> 11.4,> 11.4,> 11.4,> 11.4,0,100,0
O=C(NCc1cccs1)c1cn(Cc2ccccc2)nc1OCc1ccccc1,2.72,6.04,2.09,4.85,> 12.1,0,100,0
C=CCN1C(=O)C(C)(C)COc2ccc(NS(=O)(=O)c3ccc4c(c3)CCCC4)cc21,> 13.2,> 13.2,11.4,> 13.2,4.28,0,100,0
Cc1cc(NC(=O)c2cccs2)n(-c2nc3c(c(=O)[nH]2)CCC3)n1,2.03,10.2,0.56,3.2,5.3,0,0,0
COc1ccc(Cl)cc1C(=O)Nc1cc(C)nn1-c1nc2c(c(=O)[nH]1)CCC2,0.685,> 12,0.361,0.388,6.21,50,0,0
O=C(NCc1cc(-c2ccccc2F)on1)c1ccc(Br)o1,> 11,> 11,> 11,> 11,> 11,0,100,0
CN1CCN(C(CNC(=O)c2c(F)cccc2F)c2ccsc2)CC1 (stereo unspecified),> 11,> 11,0.406,> 11,> 11,0,0,0
Cc1cc(=O)[nH]c(-n2nc(C)cc2NC(=O)/C=C/c2ccc3c(c2)OCO3)n1,3.73,4.74,0.801,3.56,3.6,0,0,0
Cc1ccc(Cl)cc1S(=O)(=O)Nc1ccc2c(c1)NC(=O)C(C)(C)CO2,> 11.8,> 11.8,3.95,3.89,> 11.8,0,100,0
COc1ccccc1N1CCN(c2nc(Nc3ccc(C)cc3)c3nccnc3n2)CC1,4.5,2.66,3.44,4.1,4.15,25,100,0
NC(=O)c1cc(-c2ccccc2)sc1NC(=O)C1COc2ccccc2O1 (stereo unspecified),1.92,5.78,3.4,3.65,> 11.4,25,100,0
CN1CCc2cc(C(CNC(=O)COc3ccc(Cl)cc3Cl)N3CCCC3)ccc21 (stereo unspecified),11.6,5.1,4.36,0.43,3.38,0,50,0
Cc1c(S(=O)(=O)CCNC(=O)NC2CCCCC2)c2ccccc2n1Cc1ccc(F)cc1,> 14.1,> 14.1,> 14.1,> 14.1,> 14.1,0,100,0
COc1ccc(CCC(=O)NCC(c2ccsc2)N2CCc3ccccc3C2)cc1 (stereo unspecified),> 12.6,6.14,4.15,4.13,> 12.6,0,100,0
O=C(NCC1CC(=O)N(c2ccc(Cl)cc2)C1)Nc1ccccc1F (stereo unspecified),> 10.9,> 10.9,> 10.9,> 10.9,> 10.9,0,100,0
Cc1ccc(C)c(C(=O)Nc2ccc3c(c2)CCC(=O)N3Cc2ccccc2)c1,> 11.5,> 11.5,> 11.5,0.416,> 11.5,0,75,0
CC(C)c1ccc(NC(=O)c2n[nH]c3ccccc23)cc1,> 8.38,> 8.38,2.58,2.65,> 8.38,0,100,0
